Measured values reported in ChEMBL document CHEMBL3272186, “Synthesis of new cyclic nucleotides and their differential stimulatory effects on thyroid function in mice” (J Med Chem, 1976).

Legend:
Mus musculus [1] = test: Induction of radioiodine secretion from 14 days iodine-poor diet fed mouse thyroid assessed as blood [125I] level at 30 mg/kg, iv after 2 hrs pretreated with 10 ug L-thyroxine and [125-I] relative to control by McKenzie Bioassay; assay type: functional, Thyroid gland
Method in brief: (§1)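 Weanling female mice (14–16 g) fed an iodine-poor diet for 14 days, then given 10 μg L-thyroxine sc and 6–8 μCi 125I ip, with L-thyroxine (1 mg/l) in drinking water for 3 days. On day 4, cyclic nucleotides were given into the tail vein as sodium salts in aqueous solution, pH 7.4. Orbital-sinus blood was sampled at 0 and 2 h and γ-counted. Result is cpm(2 h)/cpm(0 h) × 100; mean of about six animals per dose.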

Mus musculus [2] = test: Induction of radioiodine secretion from 14 days iodine-poor diet fed mouse thyroid assessed as blood [125I] level at 60 mg/kg, iv after 2 hrs pretreated with 10 ug L-thyroxine and [125-I] relative to control by McKenzie Bioassay; assay type: functional, Thyroid gland
Mus musculus [3] = test: Induction of radioiodine secretion from 14 days iodine-poor diet fed mouse thyroid assessed as blood [125I] level at 6 mg/kg, iv after 2 hrs pretreated with 10 ug L-thyroxine and [125-I] relative to control by McKenzie Bioassay; assay type: functional, Thyroid gland; method in brief: as §1
Mus musculus [4] = test: Induction of radioiodine secretion from 14 days iodine-poor diet fed mouse thyroid assessed as blood [125I] level at 15 mg/kg, iv after 2 hrs pretreated with 10 ug L-thyroxine and [125-I] relative to control by McKenzie Bioassay; assay type: functional, Thyroid gland; method in brief: as §1
[5] = Stability of the compound assessed as hydrolysis in presence of phosphodiesterase; assay type: ADME
Mus musculus [6] = test: Induction of serum thyroxine level in Swiss mouse measured per 100 ml at 1 mg, iv after 1 hr by radioimmunoassay (reference value: 4.20 +/- 0.25 to 6.06 +/- 0.36 ug); assay type: functional
[7] = Toxicity in iv dosed mouse; assay type: organism-based; conditions: in vivo
Method in brief: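 Female mice (14–16 g, post-weaning) kept 14 days on an iodine-poor diet. They were then given 10 μg L-thyroxine sc and 6–8 μCi 125I ip, followed by L-thyroxine 1 mg/l in drinking water for 3 days. On day 4, cyclic nucleotides were injected into the tail vein as sodium salts in aqueous solution, pH 7.4, at 6–60 mg/kg. Deaths were recorded per dose group of about six animals.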

Mus musculus [8] = test: Induction of radioiodine secretion from 14 days iodine-poor diet fed mouse thyroid assessed as blood [125I] level at 45 mg/kg, iv after 2 hrs pretreated with 10 ug L-thyroxine and [125-I] relative to control by McKenzie Bioassay; assay type: functional, Thyroid gland; method in brief: as §1
Mus musculus [9] = test: Induction of serum thyroxine level in Swiss mouse measured per 100 ml at 1 mg, iv after 2 hrs by radioimmunoassay (reference value: 4.20 +/- 0.25 to 6.06 +/- 0.36 ug); assay type: functional

Compound | Activity (Mus musculus [1]) [%] | Activity (Mus musculus [2]) [%] | Activity (Mus musculus [3]) [%] | Activity (Mus musculus [4]) [%] | Stability [5] | serum T4 (Mus musculus [6]) [µg/dL] | LD50 [7] [mg/kg] | Activity (Mus musculus [8]) [%] | serum T4 (Mus musculus [9]) [µg/dL]
Nc1ncnc2c1nc(Br)n2[C@@H]1O[C@@H]2COP(=O)([O-])O[C@H]2[C@H]1O.[Na+] | 331 | 488 | 248 | 284 | – | – | – | – | –
CCCC(=O)Nc1ncnc2c1ncn2[C@@H]1O[C@@H]2COP(=O)([O-])O[C@H]2[C@H]1OC(=O)CCC.[Na+] | 136 | 245 | – | – | Stable | 5.15 | > 200 | – | –
CCCC(=O)Nc1ncnc2c1nc(SCc1ccccc1)n2[C@@H]1O[C@@H]2COP(=O)([O-])O[C@H]2[C@H]1OC(=O)CCC.[Na+] | 141 | 123 | 116 | 170 | – | – | – | – | –
CCCC(=O)Nc1ncnc2c1nc(SC)n2[C@@H]1O[C@@H]2COP(=O)([O-])O[C@H]2[C@H]1OC(=O)CCC.[Na+] | 125 | 174 | – | 150 | – | – | > 200 | – | –
CCCC(=O)O[C@@H]1[C@@H]2OP(=O)([O-])OC[C@H]2O[C@H]1n1c(SC)nc2c(N)ncnc21.[Na+] | 156 | – | – | – | – | – | > 200 | 110 | –
CCCC(=O)Nc1ncnc2c1nc(N)n2[C@@H]1O[C@@H]2COP(=O)([O-])O[C@H]2[C@H]1OC(=O)CCC.[Na+] | 146 | 164 | – | – | – | – | > 200 | – | –
Nc1ncnc2c1nc(SCc1ccccc1)n2[C@@H]1O[C@@H]2COP(=O)([O-])O[C@H]2[C@H]1O.[Na+] | 195 | – | 135 | 183 | – | – | – | – | –
CSc1nc2c(N)ncnc2n1[C@@H]1O[C@@H]2COP(=O)([O-])O[C@H]2[C@H]1O.[Na+] | 804 | – | 492 | 645 | – | 6.32 | – | – | 6.47
Nc1ncnc2c1nc(N)n2[C@@H]1O[C@@H]2COP(=O)([O-])O[C@H]2[C@H]1O.[Na+] | 607 | – | 226 | 663 | – | 6.84 | – | 818 | –
CCCC(=O)Nc1ncnc2c1nc(S)n2[C@@H]1O[C@@H]2COP(=O)([O-])O[C@H]2[C@H]1O.[Na+] | 342 | 630 | – | 139 | – | – | > 200 | – | –
[N-]=[N+]=Nc1nc2c(N)ncnc2n1[C@@H]1O[C@@H]2COP(=O)([O-])O[C@H]2[C@H]1O.[Na+] | 633 | – | 227 | 594 | – | 6.19 | – | – | –
CCCC(=O)Nc1ncnc2c1nc(O)n2[C@@H]1O[C@@H]2COP(=O)([O-])O[C@H]2[C@H]1OC(=O)CCC.[Na+] | 500 | 582 | – | 184 | – | 5.58 | > 200 | – | –
CCCC(=O)Nc1ncnc2c1nc(SC)n2[C@@H]1O[C@@H]2COP(=O)([O-])O[C@H]2[C@H]1O.[Na+] | 204 | 533 | – | 121 | – | – | > 200 | – | –
CCCC(=O)Nc1ncnc2c1nc(S)n2[C@@H]1O[C@@H]2COP(=O)([O-])O[C@H]2[C@H]1OC(=O)CCC.[Na+] | 177 | 238 | – | 154 | – | 4.3 | > 200 | – | –
CCCC(=O)Nc1ncnc2c1nc(SCc1ccccc1)n2[C@@H]1O[C@@H]2COP(=O)([O-])O[C@H]2[C@H]1O.[Na+] | 122 | 197 | – | 146 | – | – | > 200 | – | –
CCCC(=O)O[C@@H]1[C@@H]2OP(=O)([O-])OC[C@H]2O[C@H]1n1c(S)nc2c(N)ncnc21.[Na+] | 153 | 190 | – | 155 | – | – | > 200 | – | –
Nc1ncnc2c1nc(S)n2[C@@H]1O[C@@H]2COP(=O)([O-])O[C@H]2[C@H]1O.[Na+] | – | – | 136 | – | – | – | – | – | –
Nc1ncnc2c1nc(O)n2[C@@H]1O[C@@H]2COP(=O)([O-])O[C@H]2[C@H]1O.[Na+] | – | – | – | 114 | – | – | – | – | –
CSc1nc2c(N)ncnc2n1[C@@H]1O[C@H](COP(=O)(O)O)[C@@H](O)[C@H]1O | 112 | – | – | – | – | 4.44 | – | – | 4.78
[Cl-].[Na+] [SODIUM CHLORIDE] | – | – | – | – | – | 6 | – | – | 5.83
